{"source": "ChEMBL document CHEMBL5143539", "about": "“Synthesis and evaluation of dual-action kanglemycin-fluoroquinolone hybrid antibiotics” (Bioorg Med Chem Lett, 2022)", "key": {"Staphylococcus aureus [1]": {"test_system": "Staphylococcus aureus", "test": "Antibacterial activity against rifampicin resistant Staphylococcus aureus harboring RpoBH481Y mutant assessed as inhibition of bacterial growth", "assay_type": "functional"}, "Staphylococcus aureus [2]": {"test_system": "Staphylococcus aureus", "test": "Antibacterial activity against wild type Staphylococcus aureus assessed as inhibition of bacterial growth", "assay_type": "functional"}, "Staphylococcus aureus [3]": {"test_system": "Staphylococcus aureus", "test": "Antibacterial activity against ciprofloxacin resistant Staphylococcus aureus harboring ParCS80F and GyrAS84L double mutant assessed as inhibition of bacterial growth", "assay_type": "functional"}, "Staphylococcus aureus [4]": {"test_system": "Staphylococcus aureus", "test": "Antibacterial activity against Staphylococcus aureus harboring RpoBH481Y/ParCS80F/GyrAS84L triple mutant assessed as inhibition of bacterial growth", "assay_type": "functional"}, "Escherichia coli": {"test_system": "Escherichia coli", "test": "Antibacterial activity against Escherichia coli assessed as inhibition of bacterial growth", "assay_type": "functional", "procedure,_shortened": "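Run in duplicate, with the same result obtained in each trial.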"}, "HEK293": {"test_system": "HEK293", "test": "Cytotoxicity against HEK293 cells", "assay_type": "toxicity, cell-based, Homo sapiens"}}, "data": [{"compound": "CC(=O)O[C@H]1[C@H](C)[C@H](O)[C@H](C)[C@@H](O)[C@@H](C(C)OC(=O)C(C)(C)CC(=O)N2Cc3cc(-c4ccc5c(=O)c(C(=O)O)cn(C6CC6)c5c4OC(F)F)ccc3[C@H]2C)/C=C/C=C(/C)C(=O)NC2=CC(=O)c3c(c(O)c(C)c4c3C(=O)[C@@](C)(O/C=C/[C@H](O[C@H]3C[C@@H]5OCO[C@@H]5[C@@H](C)O3)[C@H]1C)O4)C2=O", "note": "(stereo not given in full)", "values": [{"measurement": "MIC", "setting": "Staphylococcus aureus [1]", "value": 16, "unit": "µg/mL"}, {"measurement": "MIC", "setting": "Staphylococcus aureus [2]", "value": 8, "unit": "µg/mL"}, {"measurement": "MIC", "setting": "Staphylococcus aureus [3]", "value": 8, "unit": "µg/mL"}, {"measurement": "MIC", "setting": "Staphylococcus aureus [4]", "value": "> 64", "unit": "µg/mL"}, {"measurement": "MIC", "setting": "Escherichia coli", "value": "> 64", "unit": "µg/mL"}, {"measurement": "IC50", "setting": "HEK293", "value": 19, "unit": "µg/mL"}]}, {"compound": "CC(=O)O[C@H]1[C@H](C)[C@H](O)[C@H](C)[C@@H](O)[C@@H](C(C)OC(=O)C(C)(C)CC(=O)O)/C=C/C=C(/C)C(=O)Nc2c3oc4cc(N5CCN(c6cc7c(cc6F)c(=O)c(C(=O)O)cn7C6CC6)CC5)cc(O)c4nc-3c3c4c(c(C)c(O)c3c2=O)O[C@](C)(O/C=C/[C@H](O[C@H]2C[C@@H]3OCO[C@@H]3[C@@H](C)O2)[C@H]1C)C4=O", "note": "(stereo not given in full)", "values": [{"measurement": "MIC", "setting": "Staphylococcus aureus [1]", "value": 32, "unit": "µg/mL"}, {"measurement": "MIC", "setting": "Staphylococcus aureus [2]", "value": 0.5, "unit": "µg/mL"}, {"measurement": "MIC", "setting": "Staphylococcus aureus [3]", "value": 0.5, "unit": "µg/mL"}, {"measurement": "MIC", "setting": "Staphylococcus aureus [4]", "value": "> 64", "unit": "µg/mL"}, {"measurement": "MIC", "setting": "Escherichia coli", "value": 8, "unit": "µg/mL"}, {"measurement": "IC50", "setting": "HEK293", "value": "> 64", "unit": "µg/mL"}]}, {"compound": "CC(=O)O[C@H]1[C@H](C)[C@H](O)[C@H](C)[C@@H](O)[C@@H](C(C)OC(=O)C(C)(C)CC(=O)O)/C=C/C=C(/C)C(=O)Nc2c3oc4cc(NCCCNC5(c6c(F)cc7c(=O)c(C(=O)O)cn8c7c6OC[C@@H]8C)CC5)cc(O)c4nc-3c3c4c(c(C)c(O)c3c2=O)O[C@](C)(O/C=C/[C@H](O[C@H]2C[C@@H]3OCO[C@@H]3[C@@H](C)O2)[C@H]1C)C4=O", "note": "(stereo not given in full)", "values": [{"measurement": "MIC", "setting": "Staphylococcus aureus [1]", "value": "> 64", "unit": "µg/mL"}, {"measurement": "MIC", "setting": "Staphylococcus aureus [2]", "value": 4, "unit": "µg/mL"}, {"measurement": "MIC", "setting": "Staphylococcus aureus [3]", "value": 4, "unit": "µg/mL"}, {"measurement": "MIC", "setting": "Staphylococcus aureus [4]", "value": "> 64", "unit": "µg/mL"}, {"measurement": "MIC", "setting": "Escherichia coli", "value": 64, "unit": "µg/mL"}, {"measurement": "IC50", "setting": "HEK293", "value": "> 64", "unit": "µg/mL"}]}, {"compound": "CC(=O)O[C@H]1[C@H](C)[C@H](O)[C@H](C)[C@@H](O)[C@@H](C(C)OC(=O)C(C)(C)CC(=O)O)/C=C/C=C(/C)C(=O)Nc2c3oc4cc(N5CCC(CCCC(=O)N6Cc7cc(-c8ccc9c(=O)c(C(=O)O)cn(C%10CC%10)c9c8OC(F)F)ccc7[C@H]6C)CC5)cc(O)c4nc-3c3c4c(c(C)c(O)c3c2=O)O[C@](C)(O/C=C/[C@H](O[C@H]2C[C@@H]3OCO[C@@H]3[C@@H](C)O2)[C@H]1C)C4=O", "note": "(stereo not given in full)", "values": [{"measurement": "MIC", "setting": "Staphylococcus aureus [1]", "value": "> 64", "unit": "µg/mL"}, {"measurement": "MIC", "setting": "Staphylococcus aureus [2]", "value": 64, "unit": "µg/mL"}, {"measurement": "MIC", "setting": "Staphylococcus aureus [3]", "value": 64, "unit": "µg/mL"}, {"measurement": "MIC", "setting": "Staphylococcus aureus [4]", "value": "> 64", "unit": "µg/mL"}, {"measurement": "MIC", "setting": "Escherichia coli", "value": "> 64", "unit": "µg/mL"}, {"measurement": "IC50", "setting": "HEK293", "value": "> 64", "unit": "µg/mL"}]}, {"compound": "CC(=O)O[C@H]1[C@H](C)[C@H](O)[C@H](C)[C@@H](O)[C@@H](C(C)OC(=O)C(C)(C)CC(=O)O)/C=C/C=C(/C)C(=O)Nc2c3oc4cc(NCCCN5Cc6cc(-c7ccc8c(=O)c(C(=O)O)cn(C9CC9)c8c7OC(F)F)ccc6[C@H]5C)cc(O)c4nc-3c3c4c(c(C)c(O)c3c2=O)O[C@](C)(O/C=C/[C@H](O[C@H]2C[C@@H]3OCO[C@@H]3[C@@H](C)O2)[C@H]1C)C4=O", "note": "(stereo not given in full)", "values": [{"measurement": "MIC", "setting": "Staphylococcus aureus [1]", "value": 8, "unit": "µg/mL"}, {"measurement": "MIC", "setting": "Staphylococcus aureus [2]", "value": 4, "unit": "µg/mL"}, {"measurement": "MIC", "setting": "Staphylococcus aureus [3]", "value": 16, "unit": "µg/mL"}, {"measurement": "MIC", "setting": "Staphylococcus aureus [4]", "value": "> 64", "unit": "µg/mL"}, {"measurement": "MIC", "setting": "Escherichia coli", "value": "> 64", "unit": "µg/mL"}, {"measurement": "IC50", "setting": "HEK293", "value": "> 64", "unit": "µg/mL"}]}, {"compound": "CC(=O)O[C@H]1[C@H](C)[C@H](O)[C@H](C)[C@@H](O)[C@@H](C(C)OC(=O)C(C)(C)CC(=O)NC2(c3c(F)cc4c(=O)c(C(=O)O)cn5c4c3OC[C@@H]5C)CC2)/C=C/C=C(/C)C(=O)NC2=CC(=O)c3c(c(O)c(C)c4c3C(=O)[C@@](C)(O/C=C/[C@H](O[C@H]3C[C@@H]5OCO[C@@H]5[C@@H](C)O3)[C@H]1C)O4)C2=O", "note": "(stereo not given in full)", "values": [{"measurement": "MIC", "setting": "Staphylococcus aureus [1]", "value": "> 64", "unit": "µg/mL"}, {"measurement": "MIC", "setting": "Staphylococcus aureus [2]", "value": 8, "unit": "µg/mL"}, {"measurement": "MIC", "setting": "Staphylococcus aureus [3]", "value": 8, "unit": "µg/mL"}, {"measurement": "MIC", "setting": "Staphylococcus aureus [4]", "value": "> 64", "unit": "µg/mL"}, {"measurement": "MIC", "setting": "Escherichia coli", "value": "> 64", "unit": "µg/mL"}, {"measurement": "IC50", "setting": "HEK293", "value": "> 64", "unit": "µg/mL"}]}, {"compound": "CC(=O)O[C@H]1[C@H](C)[C@H](O)[C@H](C)[C@@H](O)[C@@H](C(C)OC(=O)C(C)(C)CC(=O)O)/C=C/C=C(/C)C(=O)Nc2c3oc4cc(NCCCCCC(=O)N5Cc6cc(-c7ccc8c(=O)c(C(=O)O)cn(C9CC9)c8c7OC(F)F)ccc6[C@H]5C)cc(O)c4nc-3c3c4c(c(C)c(O)c3c2=O)O[C@](C)(O/C=C/[C@H](O[C@H]2C[C@@H]3OCO[C@@H]3[C@@H](C)O2)[C@H]1C)C4=O", "note": "(stereo not given in full)", "values": [{"measurement": "MIC", "setting": "Staphylococcus aureus [1]", "value": 4, "unit": "µg/mL"}, {"measurement": "MIC", "setting": "Staphylococcus aureus [2]", "value": 1, "unit": "µg/mL"}, {"measurement": "MIC", "setting": "Staphylococcus aureus [3]", "value": 2, "unit": "µg/mL"}, {"measurement": "MIC", "setting": "Staphylococcus aureus [4]", "value": "> 64", "unit": "µg/mL"}, {"measurement": "MIC", "setting": "Escherichia coli", "value": "> 64", "unit": "µg/mL"}, {"measurement": "IC50", "setting": "HEK293", "value": "> 64", "unit": "µg/mL"}]}, {"compound": "CC(=O)O[C@H]1[C@H](C)[C@H](O)[C@H](C)[C@@H](O)[C@@H](C(C)OC(=O)C(C)(C)CC(=O)O)/C=C/C=C(/C)C(=O)Nc2c3oc4cc(N5CCCn6nc(C(=O)N7Cc8cc(-c9ccc%10c(=O)c(C(=O)O)cn(C%11CC%11)c%10c9OC(F)F)ccc8[C@H]7C)cc6C5)cc(O)c4nc-3c3c4c(c(C)c(O)c3c2=O)O[C@](C)(O/C=C/[C@H](O[C@H]2C[C@@H]3OCO[C@@H]3[C@@H](C)O2)[C@H]1C)C4=O", "note": "(stereo not given in full)", "values": [{"measurement": "MIC", "setting": "Staphylococcus aureus [1]", "value": "> 64", "unit": "µg/mL"}, {"measurement": "MIC", "setting": "Staphylococcus aureus [2]", "value": 16, "unit": "µg/mL"}, {"measurement": "MIC", "setting": "Staphylococcus aureus [3]", "value": 16, "unit": "µg/mL"}, {"measurement": "MIC", "setting": "Staphylococcus aureus [4]", "value": "> 64", "unit": "µg/mL"}, {"measurement": "MIC", "setting": "Escherichia coli", "value": "> 64", "unit": "µg/mL"}, {"measurement": "IC50", "setting": "HEK293", "value": "> 64", "unit": "µg/mL"}]}, {"compound": "COc1c(N2C[C@@H]3CCCN(c4cc(O)c5nc6c7c8c9c(C)c(O)c7c(=O)c(c-6oc5c4)NC(=O)/C(C)=C\\C=C\\[C@H](C(C)OC(=O)C(C)(C)CC(=O)O)[C@H](O)[C@@H](C)[C@@H](O)[C@@H](C)[C@H](OC(C)=O)[C@H](C)[C@@H](O[C@H]4C[C@@H]5OCO[C@@H]5[C@@H](C)O4)/C=C/O[C@@](C)(O9)C8=O)[C@@H]3C2)c(F)cc2c(=O)c(C(=O)O)cn(C3CC3)c12", "note": "(stereo not given in full)", "values": [{"measurement": "MIC", "setting": "Staphylococcus aureus [1]", "value": 8, "unit": "µg/mL"}, {"measurement": "MIC", "setting": "Staphylococcus aureus [2]", "value": 0.5, "unit": "µg/mL"}, {"measurement": "MIC", "setting": "Staphylococcus aureus [3]", "value": 0.5, "unit": "µg/mL"}, {"measurement": "MIC", "setting": "Staphylococcus aureus [4]", "value": "> 64", "unit": "µg/mL"}, {"measurement": "MIC", "setting": "Escherichia coli", "value": 32, "unit": "µg/mL"}, {"measurement": "IC50", "setting": "HEK293", "value": "> 64", "unit": "µg/mL"}]}, {"compound": "CC(=O)O[C@H]1[C@H](C)[C@H](O)[C@H](C)[C@@H](O)[C@@H](C(C)OC(=O)C(C)(C)CC(=O)N[C@@H]2CCCCN(c3c(F)cc4c(=O)c(C(=O)O)cn(C5CC5)c4c3Cl)C2)/C=C/C=C(/C)C(=O)NC2=CC(=O)c3c(c(O)c(C)c4c3C(=O)[C@@](C)(O/C=C/[C@H](O[C@H]3C[C@@H]5OCO[C@@H]5[C@@H](C)O3)[C@H]1C)O4)C2=O", "note": "(stereo not given in full)", "values": [{"measurement": "MIC", "setting": "Staphylococcus aureus [1]", "value": 16, "unit": "µg/mL"}, {"measurement": "MIC", "setting": "Staphylococcus aureus [2]", "value": 16, "unit": "µg/mL"}, {"measurement": "MIC", "setting": "Staphylococcus aureus [3]", "value": 16, "unit": "µg/mL"}, {"measurement": "MIC", "setting": "Staphylococcus aureus [4]", "value": "> 64", "unit": "µg/mL"}, {"measurement": "MIC", "setting": "Escherichia coli", "value": "> 64", "unit": "µg/mL"}, {"measurement": "IC50", "setting": "HEK293", "value": "> 64", "unit": "µg/mL"}]}]}
